Measurements reported in ChEMBL document CHEMBL1268908, “Design, synthesis, radiolabeling, and in vivo evaluation of carbon-11 labeled N-[2-[4-(3-cyanopyridin-2-yl)piperazin-1-yl]ethyl]-3-methoxybenzamide, a potential positron emission tomography tracer for the dopamine D(4) receptors” (J Med Chem, 2010).

Columns and labels:
Type in all cases: ADME, organism-based, Macaca mulatta
[1] = Biodistribution in rhesus monkey occipital lobe at 150.3 MBq, iv after 49 mins; settings: in vivo
In short: (§1)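 A male rhesus monkey was anaesthetised with ketamine 10 mg/kg im and placed in a head fixation device. A 20 min 68Ge-68Ga transmission scan was run for attenuation correction. Radiotracer in saline (pH 7.4) was given iv, about 52 pmol (18 ng), at 2.9 TBq/μmol at injection. A dynamic 3D PET scan followed for 90 min. Regional VOIs were defined on a T1-weighted MRI, with uptake expressed as %ID/mL.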

[2] = system: Hippocampus; assay: Biodistribution in rhesus monkey hippocampus at 150.3 MBq, iv after 15 mins; settings: in vivo, 0.25 h
In short: (§2)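 Single male rhesus monkey anesthetized with ketamine 10 mg/kg im, head fixed. Attenuation correction by 20 min 68Ge-68Ga transmission scan. [11C]-tracer in saline (pH 7.4) given iv, specific radioactivity 2.9 TBq/μmol at injection. Dynamic 3D PET emission scan over 90 min in frames of 0.5 to 5 min. MRI T1 images used to define VOIs. Uptake expressed as […].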

[3] = Biodistribution in rhesus monkey cingulate cortex at 150.3 MBq, iv after 13 mins; settings: in vivo
In short: (§3)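 Male rhesus monkey under ketamine (10 mg/kg im) with head fixation. After a 20 min 68Ge-68Ga transmission scan, the [11C]-labelled tracer in saline (pH 7.4) was injected iv, at 2.9 TBq/μmol specific radioactivity at injection. A dynamic 3D PET scan followed over 90 min (6×0.5, 7×1, 20×2, 8×5 min frames). Regions were defined on T1-weighted 1.5 T MRI, and uptake is given as %ID/mL.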

[4] = Biodistribution in rhesus monkey cingulate cortex at 150.3 MBq, iv after 2.25 mins; settings: in vivo, 135 s; in short: as §3
[5] = system: Striatum; assay: Biodistribution in rhesus monkey striatum at 150.3 MBq, iv after 9.5 mins; settings: in vivo
[6] = Biodistribution in rhesus monkey entorhinal cortex at 150.3 MBq, iv after 33 mins; settings: in vivo, 0.55 h; in short: as §2
[7] = Biodistribution in rhesus monkey cerebellum at 150.3 MBq, iv after 29 mins; settings: in vivo; in short: as §3
[8] = system: Striatum; assay: Biodistribution in rhesus monkey striatum at 150.3 MBq, iv after 0.25 mins; settings: in vivo, 15 s
[9] = system: Striatum; assay: Biodistribution in rhesus monkey striatum at 150.3 MBq, iv after 62.5 mins; settings: in vivo
[10] = system: Striatum; assay: Biodistribution in rhesus monkey striatum at 150.3 MBq, iv after 7.5 mins; settings: in vivo, 0.125 h
[11] = system: Hippocampus; assay: Biodistribution in rhesus monkey hippocampus at 150.3 MBq, iv after 2.75 mins; settings: in vivo, 165 s; in short: as §2
[12] = system: Hippocampus; assay: Biodistribution in rhesus monkey hippocampus at 150.3 MBq, iv after 21 mins; settings: in vivo, 0.35 h; in short: as §2
[13] = Biodistribution in rhesus monkey retina at 150.3 MBq, iv after 72.5 mins; settings: in vivo
[14] = system: Hippocampus; assay: Biodistribution in rhesus monkey hippocampus at 150.3 MBq, iv after 29 mins; settings: in vivo
In short: (§4)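 Male rhesus monkey under ketamine 10 mg/kg im, head fixed; 20 min 68Ge-68Ga transmission scan, then 90 min dynamic 3D PET (6×0.5, 7×1, 20×2, 8×5 min frames) after iv [11C]-labelled tracer in saline, specific radioactivity about 2.9 TBq/μmol at injection. Regions defined on T1-weighted MRI; uptake expressed as % injected dose per mL.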

[15] = Biodistribution in rhesus monkey cerebellum at 150.3 MBq, iv after 49 mins; settings: in vivo; in short: as §3
[16] = system: Striatum; assay: Biodistribution in rhesus monkey striatum at 150.3 MBq, iv after 35 mins; settings: in vivo
[17] = Biodistribution in rhesus monkey retina at 150.3 MBq, iv after 19 mins; settings: in vivo
[18] = system: Striatum; assay: Biodistribution in rhesus monkey striatum at 150.3 MBq, iv after 2.25 mins; settings: in vivo, 135 s
[19] = system: Hippocampus; assay: Biodistribution in rhesus monkey hippocampus at 150.3 MBq, iv after 87.5 mins; settings: in vivo; in short: as §4
[20] = Biodistribution in rhesus monkey cerebellum at 150.3 MBq, iv after 77.5 mins; settings: in vivo; in short: as §3
[21] = Biodistribution in rhesus monkey occipital lobe at 150.3 MBq, iv after 87.5 mins; settings: in vivo
[22] = Biodistribution in rhesus monkey cingulate cortex at 170.3 MBq, iv after 17 mins; settings: in vivo, in the assay text read “150.3 MBq” for “170.3 MBq”; in short: as §2
[23] = Biodistribution in rhesus monkey cerebellum at 150.3 MBq, iv after 23 mins; settings: in vivo; in short: as §3
[24] = system: Striatum; assay: Biodistribution in rhesus monkey striatum at 150.3 MBq, iv after 25 mins; settings: in vivo
[25] = Biodistribution in rhesus monkey entorhinal cortex at 150.3 MBq, iv after 15 mins; settings: in vivo, 0.25 h; in short: as §2
[26] = system: Striatum; assay: Biodistribution in rhesus monkey striatum at 150.3 MBq, iv after 43 mins; settings: in vivo
[27] = Biodistribution in rhesus monkey entorhinal cortex at 150.3 MBq, iv after 2.25 mins; settings: in vivo, 135 s; in short: as §2
[28] = Biodistribution in rhesus monkey retina at 150.3 MBq, iv after 6.5 mins; settings: in vivo
[29] = system: Hippocampus; assay: Biodistribution in rhesus monkey hippocampus […], iv after 17 mins; settings: in vivo, in the assay text read “150.3 MBq” for “170.3 MBq”; in short: as §4
[30] = Biodistribution in rhesus monkey cerebellum at 150.3 MBq, iv after 15 mins; settings: in vivo, 0.25 h; in short: as §3
[31] = Biodistribution in rhesus monkey entorhinal cortex at 150.3 MBq, iv after 49 mins; settings: in vivo; in short: as §2
[32] = system: Striatum; assay: Biodistribution in rhesus monkey striatum at 150.3 MBq, iv after 6.5 mins; settings: in vivo
[33] = system: Hippocampus; assay: Biodistribution in rhesus monkey hippocampus at 150.3 MBq, iv after 72.5 mins; settings: in vivo; in short: as §4
[34] = system: Hippocampus; assay: Biodistribution in rhesus monkey hippocampus at 150.3 MBq, iv after 47 mins; settings: in vivo; in short: as §4
[35] = Biodistribution in rhesus monkey occipital lobe at 150.3 MBq, iv after 39 mins; settings: in vivo, 0.65 h; in short: as §4
[36] = system: Striatum; assay: Biodistribution in rhesus monkey striatum at 150.3 MBq, iv after 1.25 mins; settings: in vivo, 75 s
[37] = system: Striatum; assay: Biodistribution in rhesus monkey striatum at 150.3 MBq, iv after 37 mins; settings: in vivo
[38] = Biodistribution in rhesus monkey occipital lobe at 150.3 MBq, iv after 41 mins; settings: in vivo; in short: as §1
[39] = Biodistribution in rhesus monkey retina at 150.3 MBq, iv after 82.5 mins; settings: in vivo, 1.375 h
[40] = Biodistribution in rhesus monkey retina at 150.3 MBq, iv after 47 mins; settings: in vivo
[41] = system: Striatum; assay: Biodistribution in rhesus monkey striatum at 150.3 MBq, iv after 45 mins; settings: in vivo, 0.75 h
[42] = Biodistribution in rhesus monkey cerebellum at 150.3 MBq, iv after 2.25 mins; settings: in vivo, 135 s; in short: as §3
[43] = system: Striatum; assay: Biodistribution in rhesus monkey striatum at 150.3 MBq, iv after 5.5 mins; settings: in vivo
[44] = Biodistribution in rhesus monkey occipital lobe at 150.3 MBq, iv after 2.25 mins; settings: in vivo, 135 s; in short: as §4
[45] = Biodistribution in rhesus monkey retina at 150.3 MBq, iv after 11 mins; settings: in vivo

[11CH3]Oc1cccc(C(=O)NCCN2CCN(c3ncccc3C#N)CC2)c1
Drug uptake [1]: 9.036 kBq/ml
Drug uptake [2]: 20.97 kBq/ml
Drug uptake [3]: 22.54 kBq/ml
Drug uptake [4]: 50.61 kBq/ml
Drug uptake [5]: 31.24 kBq/ml
Drug uptake [6]: 16.29 kBq/ml
Drug uptake [7]: 14.54 kBq/ml
Drug uptake [8]: 42.71 kBq/ml
Drug uptake [9]: 9.547 kBq/ml
Drug uptake [10]: 34.7 kBq/ml
Drug uptake [11]: 47.34 kBq/ml
Drug uptake [12]: 17.71 kBq/ml
Drug uptake [13]: 51.43 kBq/ml
Drug uptake [14]: 16.7 kBq/ml
Drug uptake [15]: 10.45 kBq/ml
Drug uptake [16]: 13.39 kBq/ml
Drug uptake [17]: 53.57 kBq/ml
Drug uptake [18]: 51.53 kBq/ml
Drug uptake [19]: 8.159 kBq/ml
Drug uptake [20]: 8.009 kBq/ml
Drug uptake [21]: 7.721 kBq/ml
Drug uptake [22]: 18.9122 kBq/ml
Drug uptake [23]: 16.31 kBq/ml
Drug uptake [24]: 17.99 kBq/ml
Drug uptake [25]: 22.26 kBq/ml
Drug uptake [26]: 11.39 kBq/ml
Drug uptake [27]: 40.15 kBq/ml
Drug uptake [28]: 44.54 kBq/ml
Drug uptake [29]: 19.15 kBq/ml
Drug uptake [30]: 19.28 kBq/ml
Drug uptake [31]: 9.688 kBq/ml
Drug uptake [32]: 36.37 kBq/ml
Drug uptake [33]: 8.523 kBq/ml
Drug uptake [34]: 9.35 kBq/ml
Drug uptake [35]: 9.974 kBq/ml
Drug uptake [36]: 60.2 kBq/ml
Drug uptake [37]: 12.6 kBq/ml
Drug uptake [38]: 9.836 kBq/ml
Drug uptake [39]: 52.3 kBq/ml
Drug uptake [40]: 57.02 kBq/ml
Drug uptake [41]: 11.04 kBq/ml
Drug uptake [42]: 44.35 kBq/ml
Drug uptake [43]: 39.4 kBq/ml
Drug uptake [44]: 44.53 kBq/ml
Drug uptake [45]: 49.56 kBq/ml
